Measurements as given in ChEMBL document CHEMBL1149614, “Exomethylene pyranonucleosides: efficient synthesis and biological evaluation of 1-(2,3,4-trideoxy-2-methylene-beta-d-glycero-hex-3-enopyranosyl)thymine” (Bioorg Med Chem, 2007).

How the values were obtained:
[1] = Selectivity index, ratio of CC50 for rhesus monkey MA104 cells to IC50 for Rotavirus RF; type: functional
[2] = tested on: Caco-2; experiment: Cytotoxicity against human Caco-2 cells after 72 hrs; type: functional; settings: Caco-2, 72 h
Method in brief: (§1)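 H4 or Caco-2 cells (6 × 10⁶ per plate) treated with 3-fold serial dilutions from 0.5 mg/mL and held 72 h at 37 °C in a humidified incubator. Results are mean % of treated (n = 2) versus control (n = 24) absorbance.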

[3] = Selectivity index, ratio of CC50 for human Caco-2 cells to IC50 for Rotavirus RF; type: functional
[4] = tested on: Rotavirus; experiment: Antiviral activity against Rotavirus RF infected in rhesus monkey MA104 cells assessed as neutralization of virus in solution before its attachment after 72 hrs; type: functional, organism-based; settings: MA104, 72 h
Method in brief: (§2)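 Threefold dilutions from 0.5 mg/mL were co-incubated with rotavirus RF in trypsin-supplemented DMEM for 12 h at 37 °C, 5% CO2, before infecting monolayers. Results are mean % of virus-only control (n = 6) for each dilution. IC50 taken from the concentration–effect curve.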

[5] = Selectivity index, ratio of CC50 for rhesus monkey MA104 cells to IC50 for Rotavirus RF after attachment to MA104 cells
[6] = tested on: H4; experiment: Cytotoxicity against human H4 cells after 72 hrs; type: functional; settings: H4, 72 h; method in brief: as §1
[7] = tested on: Caco-2; experiment: Growth inhibition of human Caco-2 cells after 10 days; type: functional, cell-based; settings: Caco-2, 240 h
Method in brief: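 Caco-2 monolayers in DMEM/10% fetal bovine serum received 3-fold dilutions from 0.5 mg/mL, six wells per compound, for 10 days at 37 °C, humidified. Colonies counted in each well. Results are mean % colony number of treated (n = 2) versus control (n = 24) wells.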

[8] = tested on: Rotavirus; experiment: Antiviral activity against Rotavirus RF in human Caco-2 cells assessed as neutralization of virus in solution before its attachment after 72 hrs; type: functional, organism-based; settings: Caco-2, 72 h; method in brief: as §2
[9] = Tumor selectivity index, ratio of CC50 for human H4 cells to CC50 for human Caco-2 cells; type: functional
Method in brief: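 Ratio of 72 h crystal-violet CC50 in H4 cells to CC50 in Caco-2 cells.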

[10] = tested on: Rotavirus; experiment: Antiviral activity against Rotavirus RF in rhesus monkey MA104 cells assessed as inhibition of infectivity following virus attachment after 72 hrs; type: functional, organism-based; settings: MA104, 72 h
Method in brief: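 Monolayers infected with rotavirus RF for 1 h at 37 °C in 5% CO2, then washed with unsupplemented DMEM and immediately given 3-fold serial dilutions from 0.5 mg/mL. Results are mean % of virus-only control absorbance (n = 6).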

[11] = Tumor selectivity index, ratio of CC50 for human H4 cells to CC50 for rhesus monkey MA104 cells; type: functional
[12] = Cytotoxicity against rhesus monkey MA104 cells after 72 hrs; type: functional; settings: Macaca mulatta, MA104, 72 h

C=C1[C@@H](O)[C@@H](O)[C@@H](CO)O[C@H]1n1cc(C)c(=O)[nH]c1=O
Ratio CC50/IC50 [1]: 85.8 | CC50 [2]: 70.4 µM | Ratio CC50/IC50 [3]: 28.61 | IC50 [4]: 2460 nM | Ratio CC50/IC50 [5]: 30.03 | CC50 [6]: 1.76 mM | IC50 [7]: 21.1 µM | IC50 [8]: 2460 nM | Ratio [9]: 24.9 | IC50 [10]: 7.03 µM | Ratio [11]: 8.3 | CC50 [12]: 211 µM

Cc1cn([C@@H]2O[C@H](CO)[C@H](O)[C@H](O)C2=O)c(=O)[nH]c1=O
Ratio CC50/IC50 [1]: 85.9 | CC50 [2]: 69.9 µM | Ratio CC50/IC50 [3]: 28.65 | IC50 [4]: 2440 nM | Ratio CC50/IC50 [5]: 30.03 | CC50 [6]: 1.75 mM | IC50 [7]: 0.7 µM | IC50 [8]: 2440 nM | Ratio [9]: 25 | IC50 [10]: 6.98 µM | Ratio [11]: 8.3 | CC50 [12]: 210 µM

C=C1C=C[C@@H](CO)O[C@H]1n1cc(C)c(=O)[nH]c1=O
CC50 [2]: 2000 µM | Ratio CC50/IC50 [5]: 5.99 | CC50 [6]: 0.0028 mM | IC50 [7]: 79.9 µM | Ratio [9]: 0.0014 | IC50 [10]: 79.9 µM | Ratio [11]: 0.0058 | CC50 [12]: 480 µM

C=C1C=C[C@@H](COC(c2ccccc2)(c2ccccc2)c2ccccc2)O[C@H]1n1cc(C)c(=O)[nH]c1=O
CC50 [2]: 1020 µM | Ratio CC50/IC50 [5]: 60 | CC50 [6]: 0.0406 mM | IC50 [7]: 0.4 µM | Ratio [9]: 0.04 | IC50 [10]: 4.06 µM | Ratio [11]: 0.16 | CC50 [12]: 244 µM

O=c1[nH]cc(F)c(=O)[nH]1 [FLUOROURACIL]
CC50 [6]: 3.84 mM | Ratio [9]: 10 | Ratio [11]: 16.67 | CC50 [12]: 231 µM

Cc1cn([C@H]2C[C@H](N=[N+]=[N-])[C@@H](CO)O2)c(=O)[nH]c1=O [ZIDOVUDINE]
Ratio CC50/IC50 [1]: 3.01 | Ratio CC50/IC50 [3]: 0.75 | IC50 [4]: 74600 nM | Ratio CC50/IC50 [5]: 10.03 | IC50 [10]: 22.4 µM
